How the values were obtained:
MOLT-4 = test: Cytotoxicity against human MOLT4 cells after 48 hrs by SRB assay; assay type: functional; details: MOLT-4, 48 h
Outline: (§1)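 NCI 60-cell-line screen. Cells preincubated 24 h at 37 °C, 5% CO2; time-zero plates TCA-fixed. Compounds dissolved in DMSO and tested at five concentrations (100, 10, 1.0, 0.1, 0.01 µM) for 48 h continuous exposure. Adherent cells fixed with cold TCA (10% final), then SRB stained; absorbance at 515 nm. GI50, TGI and LC50 calculated from growth relative to time-zero and untreated controls.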

HL-60(TB) = test: Cytotoxicity against human HL-60(TB) cells after 48 hrs by SRB assay; assay type: functional; details: HL-60, 48 h; outline: as §1
OVCAR-3 = test: Cytotoxicity against human OVCAR3 cells after 48 hrs by SRB assay; assay type: functional; details: OVCAR-3, 48 h; outline: as §1
A498 = test: Cytotoxicity against human A498 cells after 48 hrs by SRB assay; assay type: functional; details: A498, 48 h; outline: as §1
Hs-578T = test: Cytotoxicity against human Hs578T cells after 48 hrs by SRB assay; assay type: functional; outline: as §1
SK-MEL-28 = test: Cytotoxicity against human SK-MEL-28 cells after 48 hrs by SRB assay; assay type: functional; details: SK-MEL-28, 48 h; outline: as §1
HOP-62 = test: Cytotoxicity against human HOP62 cells after 48 hrs by SRB assay; assay type: functional; details: HOP-62, 48 h; outline: as §1
ACHN = test: Cytotoxicity against human ACHN cells after 48 hrs by SRB assay; assay type: functional; outline: as §1
786-0 = test: Cytotoxicity against human 786-0 cells after 48 hrs by SRB assay; assay type: functional; details: 786-0, 48 h; outline: as §1
SNB-75 = test: Cytotoxicity against human SNB75 cells after 48 hrs by SRB assay; assay type: functional; details: SNB-75, 48 h
Outline: (§2)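 NCI 60-cell screen. Cells grew 24 h (37 °C, 5% CO2) before compound was added. Compounds were in DMSO and diluted in medium with gentamicin, then tested at five levels (100, 10, 1.0, 0.1, 0.01 µM) with 48 h continuous exposure. Adherent cells were fixed with TCA (10% final) and stained with 0.4% SRB, absorbance read at 515 nm. A time-zero plate was included. LC50 is the concentration giving 50% loss of protein relative to time zero.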

MDA-MB-231 = test: Cytotoxicity against human MDA-MB-231 cells after 48 hrs by SRB assay; assay type: functional; details: MDA-MB-231, 48 h; outline: as §1
[1] = Toxicity in RBC (unknown origin) assessed as hemolysis after 48 hrs at 20 to 80 ug/ml by spectrophotometry; assay type: cell-based, Erythrocyte; details: red blood cells (RBC); read-out: Activity
Outline: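 Red blood cells at 5% hematocrit in RPMI 1640 exposed to 20, 40 and 80 µg/mL for 48 h at 37 °C; free hemoglobin read spectrophotometrically at 542 nm.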

NCI-H322M = test: Cytotoxicity against human NCI-H322M cells after 48 hrs by SRB assay; assay type: functional; outline: as §1
[2] = Cytotoxicity against human EKVX cells after 48 hrs by SRB assay; assay type: functional; outline: as §1
PC-3 = test: Cytotoxicity against human PC3 cells after 48 hrs by SRB assay; assay type: functional; details: PC-3, 48 h; outline: as §1
OVCAR-4 = test: Cytotoxicity against human OVCAR4 cells after 48 hrs by SRB assay; assay type: functional; details: OVCAR-4, 48 h; outline: as §1
OVCAR-5 = test: Cytotoxicity against human OVCAR5 cells after 48 hrs by SRB assay; assay type: functional; details: OVCAR-5, 48 h; outline: as §1
MCF7 = test: Cytotoxicity against human MCF7 cells after 48 hrs by SRB assay; assay type: functional; details: MCF7, 48 h; outline: as §1
TK-10 = test: Cytotoxicity against human TK10 cells after 48 hrs by SRB assay; assay type: functional; details: TK-10, 48 h; outline: as §2
SW-620 = test: Cytotoxicity against human SW620 cells after 48 hrs by SRB assay; assay type: functional; details: SW-620, 48 h; outline: as §2
UO-31 = test: Cytotoxicity against human UO31 cells after 48 hrs by SRB assay; assay type: functional; details: UO-31, 48 h; outline: as §2
HOP-92 = test: Cytotoxicity against human HOP92 cells after 48 hrs by SRB assay; assay type: functional; details: HOP-92, 48 h; outline: as §1
UACC-257 = test: Cytotoxicity against human UACC257 cells after 48 hrs by SRB assay; assay type: functional; details: UACC-257, 48 h; outline: as §2
SNB-19 = test: Cytotoxicity against human SNB19 cells after 48 hrs by SRB assay; assay type: functional; details: SNB-19, 48 h; outline: as §2
NCI-H23 = test: Cytotoxicity against human NCI-H23 cells after 48 hrs by SRB assay; assay type: functional; details: NCI-H23, 48 h; outline: as §1
DU-145 = test: Cytotoxicity against human DU145 cells after 48 hrs by SRB assay; assay type: functional; details: DU-145, 48 h; outline: as §1
Plasmodium falciparum = test: Antimalarial activity against Plasmodium falciparum NF54 infected in human serum after 48 hrs by fluorometric method; assay type: functional, organism-based
Outline: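 Asynchronous P. falciparum NF54 cultures at 1.5–2% parasitemia, 5% hematocrit in RPMI with 10% human serum; equal volumes of parasite suspension and compound dilutions (from 100 µg/mL stock) incubated 48 h, 37 °C, 90% N2/5% CO2/5% O2. DNA extracted with proteinase K lysis, stained with ethidium bromide; fluorescence-based viability vs compound-free control. IC50 by Probit; triplicate.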

[3] = read-out: LC50 (the source's name)

CC(=O)N1N=C(c2ccc(Nc3ccnc4cc(Cl)ccc34)cc2)CC1c1ccc(Cl)cc1 (stereo not given)
3.96 µM: GI50 (ACHN)
100 µM: GI50 (SW-620)
7.19 µM: GI50 (OVCAR-3)
2.42 µM: GI50 (MOLT-4)
4.04 µM: GI50 (MCF7)
6.92 µM: GI50 (OVCAR-4)
4.88 µM: GI50 (SK-MEL-28)
3.4%: hemolysis at 48 h [1]
54.6 µg/mL: IC50 (Plasmodium falciparum)
3.02 µM: GI50 (PC-3)
3.56 µM: GI50 (HL-60(TB))
> 100 µM: LC50 (MOLT-4) | CC50 (HL-60(TB); [3]) | LC50 (OVCAR-3) | GI50 (A498) | CC50 (A498; [3]) | GI50 (Hs-578T) | LC50 (50% net cell kill) (Hs-578T) | CC50 (SK-MEL-28; [3]) | GI50 (HOP-62) | LC50 (50% lethal concentration) (HOP-62) | CC50 (ACHN; [3]) | GI50 (786-0) | LC50 (786-0) | LC50 (50% net cell kill) (SNB-75) | GI50 (MDA-MB-231) | LC50 (concentration killing 50% of cells present at time zero) (MDA-MB-231) | GI50 (NCI-H322M) | LC50 (50% lethal concentration) (NCI-H322M) | LC50 [2] | LC50 (PC-3) | LC50 (OVCAR-4) | GI50 (OVCAR-5) | LC50 (OVCAR-5) | CC50 (MCF7; [3]) | GI50 (TK-10) | LC50 (concentration giving 50% cell loss vs time zero) (TK-10) | LC50 (SW-620) | LC50 (UO-31) | GI50 (HOP-92) | LC50 (concentration killing 50% of cells) (HOP-92) | GI50 (UACC-257) | LC50 (UACC-257) | GI50 (SNB-19) | LC50 (SNB-19) | GI50 (NCI-H23) | CC50 (NCI-H23; [3]) | GI50 (DU-145) | LC50 (concentration killing 50% of cells) (DU-145)
3.87 µM: GI50 (UO-31)
